PMC7231760 (International Journal of Nanomedicine, 2020)

Tests used:
HCV NS3 protease = HCV NS3 protease (Hepatitis C virus, UniProt P27958); experiment: Anti-HCV NS3 protease assay; format: biochemical; details: SNPs of total extract and petroleum ether fraction, controls (Table 2)
HCV NS3 helicase = HCV NS3 helicase (Hepatitis C virus genotype 1a, UniProt P27958); experiment: Anti-HCV NS3 helicase assay; format: biochemical
How it was run: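 Test samples were dissolved in DMSO; thioflavin S or 0.8% DMSO served as controls. ATP was added from a 5 mM solution. Fluorescence was read at t0 and after 1 h at 25°C. Ratio_RFU = RFU_t60/RFU_t0, and percent inhibition was calculated.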

Sequence of HCV NS3 helicase (P27958 1192-1657 limits assumed): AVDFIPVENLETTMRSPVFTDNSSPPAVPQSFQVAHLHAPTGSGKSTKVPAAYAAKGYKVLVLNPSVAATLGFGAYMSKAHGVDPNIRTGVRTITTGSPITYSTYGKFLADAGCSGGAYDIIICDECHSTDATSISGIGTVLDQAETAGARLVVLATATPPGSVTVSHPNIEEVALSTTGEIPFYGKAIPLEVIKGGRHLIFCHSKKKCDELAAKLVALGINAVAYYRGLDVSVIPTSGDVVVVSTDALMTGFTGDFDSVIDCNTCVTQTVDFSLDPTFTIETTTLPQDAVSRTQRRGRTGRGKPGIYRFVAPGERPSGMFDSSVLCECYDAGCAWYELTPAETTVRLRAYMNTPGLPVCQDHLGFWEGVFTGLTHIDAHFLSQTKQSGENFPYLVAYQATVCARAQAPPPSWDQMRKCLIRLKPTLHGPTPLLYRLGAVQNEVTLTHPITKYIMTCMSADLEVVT
Sequence of HCV NS3 protease (P27958 1027-1657): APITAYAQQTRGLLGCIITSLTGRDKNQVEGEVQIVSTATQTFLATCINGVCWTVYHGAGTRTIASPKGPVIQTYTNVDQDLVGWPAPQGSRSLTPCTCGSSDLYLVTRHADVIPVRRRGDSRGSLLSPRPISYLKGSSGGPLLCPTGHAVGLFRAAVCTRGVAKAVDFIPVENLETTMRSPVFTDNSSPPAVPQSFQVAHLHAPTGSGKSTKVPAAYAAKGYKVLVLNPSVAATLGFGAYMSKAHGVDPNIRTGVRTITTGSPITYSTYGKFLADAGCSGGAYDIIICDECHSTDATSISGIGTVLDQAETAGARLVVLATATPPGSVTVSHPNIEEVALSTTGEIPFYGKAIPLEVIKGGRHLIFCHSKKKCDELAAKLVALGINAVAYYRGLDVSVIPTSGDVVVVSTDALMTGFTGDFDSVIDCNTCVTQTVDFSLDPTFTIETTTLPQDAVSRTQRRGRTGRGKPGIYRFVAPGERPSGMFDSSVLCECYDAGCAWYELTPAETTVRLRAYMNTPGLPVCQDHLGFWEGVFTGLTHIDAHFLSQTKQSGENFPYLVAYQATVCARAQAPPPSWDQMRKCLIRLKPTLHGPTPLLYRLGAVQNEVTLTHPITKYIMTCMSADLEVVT

Row | IC50 (HCV NS3 helicase) | Compound | IC50 NS3 Protease (HCV NS3 protease) | IC50 NS3 Helicase (HCV NS3 helicase; SNPs of total extract and petroleum ether fraction, controls (Table 2))
1 | – | O=[N+]([O-])[O-].[Ag+] [AgNO3] | 52.67 ± 0.33 µg/mL | 77.72 ± 4.57 µg/mL
2 | 19.1 µM | NC(=O)c1ncn([C@@H]2O[C@H](CO)[C@@H](O)[C@H]2O)n1 [Ribavirin] | – | –
